Columns and labels:
Type in all cases: tissue-based
[1] = target: T1, Sodium-dependent serotonin transporter (Rattus norvegicus, UniProt P31652); assay: Displacement of [3H]paroxetine from SERT in rat brain
In short: (§1)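 Competition binding in rat cortical and striatal brain homogenates, with tissue assignment per transporter not specified. Radioligands were [3H]WIN 35,428 for DAT, [3H]nisoxetine for NET and [3H]paroxetine for SERT. Ki values are means of two independent experiments, each run in triplicate; some entries come from a single experiment (n = 1, in triplicate).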

[2] = target: Sodium-dependent dopamine transporter (Rattus norvegicus, UniProt P23977); assay: Displacement of [3H]WIN-35428 from DAT in rat brain; in short: as §1
[3] = target: Norepinephrine transporter (Rattus norvegicus, UniProt Q9WTR4); assay: Displacement of [3H]nisoxetine from NET in rat brain; in short: as §1
[4] = target: T1, Sodium-dependent serotonin transporter; assay: Displacement of [3H]citalopram from SERT in rat brain

Chain of Sodium-dependent dopamine transporter (P23977 whole entry): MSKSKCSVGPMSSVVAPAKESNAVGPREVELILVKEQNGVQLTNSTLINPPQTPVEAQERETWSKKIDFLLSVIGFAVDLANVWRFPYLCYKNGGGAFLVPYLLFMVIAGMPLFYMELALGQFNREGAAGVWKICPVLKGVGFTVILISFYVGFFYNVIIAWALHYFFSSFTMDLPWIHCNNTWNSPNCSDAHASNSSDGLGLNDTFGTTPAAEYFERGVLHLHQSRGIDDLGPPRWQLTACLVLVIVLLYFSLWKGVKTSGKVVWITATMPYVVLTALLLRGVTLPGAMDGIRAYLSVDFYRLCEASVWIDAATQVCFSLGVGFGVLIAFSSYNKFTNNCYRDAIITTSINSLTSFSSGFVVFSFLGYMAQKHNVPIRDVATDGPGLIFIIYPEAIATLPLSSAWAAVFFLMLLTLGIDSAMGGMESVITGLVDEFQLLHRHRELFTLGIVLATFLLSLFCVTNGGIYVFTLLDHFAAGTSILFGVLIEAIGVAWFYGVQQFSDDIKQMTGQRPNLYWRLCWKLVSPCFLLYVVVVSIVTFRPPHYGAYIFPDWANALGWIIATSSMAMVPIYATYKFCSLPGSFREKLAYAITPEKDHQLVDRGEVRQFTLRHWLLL
T1 sequence (P31652 whole entry): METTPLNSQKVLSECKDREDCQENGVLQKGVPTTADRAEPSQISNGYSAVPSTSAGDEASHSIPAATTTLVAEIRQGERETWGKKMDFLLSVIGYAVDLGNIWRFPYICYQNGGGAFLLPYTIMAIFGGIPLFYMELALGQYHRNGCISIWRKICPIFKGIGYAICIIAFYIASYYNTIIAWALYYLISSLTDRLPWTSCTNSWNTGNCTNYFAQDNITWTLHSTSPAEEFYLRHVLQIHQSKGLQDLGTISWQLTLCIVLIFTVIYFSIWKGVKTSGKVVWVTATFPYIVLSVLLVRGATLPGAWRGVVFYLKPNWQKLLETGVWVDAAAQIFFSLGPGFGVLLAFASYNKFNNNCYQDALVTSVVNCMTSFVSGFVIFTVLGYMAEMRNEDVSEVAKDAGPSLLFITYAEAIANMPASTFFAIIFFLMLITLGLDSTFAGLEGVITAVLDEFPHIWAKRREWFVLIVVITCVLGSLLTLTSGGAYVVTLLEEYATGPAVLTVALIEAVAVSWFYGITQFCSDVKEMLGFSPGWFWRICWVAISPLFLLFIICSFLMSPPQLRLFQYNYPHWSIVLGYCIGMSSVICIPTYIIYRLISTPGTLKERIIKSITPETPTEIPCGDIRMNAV
Chain of Norepinephrine transporter (Q9WTR4 whole entry): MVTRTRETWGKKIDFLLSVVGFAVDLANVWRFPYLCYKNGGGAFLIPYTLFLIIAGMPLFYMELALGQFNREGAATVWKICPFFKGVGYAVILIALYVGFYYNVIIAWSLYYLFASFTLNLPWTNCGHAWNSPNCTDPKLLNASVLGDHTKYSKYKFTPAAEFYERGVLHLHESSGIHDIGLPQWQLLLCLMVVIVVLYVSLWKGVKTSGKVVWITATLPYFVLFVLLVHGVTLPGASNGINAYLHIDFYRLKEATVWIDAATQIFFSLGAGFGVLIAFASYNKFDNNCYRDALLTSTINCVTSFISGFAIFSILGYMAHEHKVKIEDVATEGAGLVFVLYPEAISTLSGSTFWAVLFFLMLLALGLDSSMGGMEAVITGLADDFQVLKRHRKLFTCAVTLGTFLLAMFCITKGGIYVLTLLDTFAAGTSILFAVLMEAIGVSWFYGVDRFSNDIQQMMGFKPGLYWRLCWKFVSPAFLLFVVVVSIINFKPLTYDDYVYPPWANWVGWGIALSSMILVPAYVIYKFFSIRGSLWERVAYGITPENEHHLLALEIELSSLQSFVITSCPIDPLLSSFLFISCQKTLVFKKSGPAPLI

Row | Structure (SMILES) | Ki [1] [µM] | Ki [2] [µM] | Ki [3] [µM] | Ki [4] [µM]
1 | Cc1ccc(Sc2ccccc2CN(C)C)c(N)c1 | 0.00062 | 4.16 | – | –
2 | CN(C)Cc1cc(Cl)ccc1Oc1ccc(F)cc1N | – | 2.53 | 2.74 | 0.00206
3 | Cc1ccc(Sc2ccc(F)cc2CN(C)C)c(N)c1 | 0.00027 | 3.65 | 1.04 | –
4 | CN(C)Cc1cc(F)ccc1Sc1ccc(Cl)cc1N | 0.00035 | 1.84 | 0.919 | –
5 | CN(C)Cc1cc(F)ccc1Oc1ccc(C#N)cc1N | 0.00291 | 68.3 | 5.55 | –
6 | CN(C)Cc1cc(F)ccc1Sc1ccc(C#N)cc1N | – | 14.1 | 17.9 | 0.00028
7 | Cc1ccc(Oc2ccc(F)cc2CN(C)C)c(N)c1 | 0.00701 | 2.79 | 0.518 | –
8 | CN(C)Cc1ccccc1Oc1ccc(F)cc1N | 0.0134 | 4.36 | 1.08 | –
